In the library only some 2.2% were active in any assay of this set; here they are far more common.
PvdQ acylase = P. aeruginosa PvdQ acylase inhibition; purified PvdQ acylase, fluorescence plate reader; inhibition, % at 10 µM; hit rate 0.063% among 340,000; AID 488965; in the data active means inhibition above about 30%, passing the limit was not always enough;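 further: 0% = vehicle neutral wells and 100% = reference inhibitor wells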
ERp5 block = blocks human ERp5 reductase activity on insulin | ERp5 insulin aggregation, absorbance 650 nm, 90 min | inhibition, % at 9.99 µM | hit rate 0.05% among 350,000 | AID 651711;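 active means mean replicate inhibition above about 25%, with every replicate also reaching it, limit read from the data, passing the limit was not always enough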
Target sequence (Q15084 whole entry, looked up): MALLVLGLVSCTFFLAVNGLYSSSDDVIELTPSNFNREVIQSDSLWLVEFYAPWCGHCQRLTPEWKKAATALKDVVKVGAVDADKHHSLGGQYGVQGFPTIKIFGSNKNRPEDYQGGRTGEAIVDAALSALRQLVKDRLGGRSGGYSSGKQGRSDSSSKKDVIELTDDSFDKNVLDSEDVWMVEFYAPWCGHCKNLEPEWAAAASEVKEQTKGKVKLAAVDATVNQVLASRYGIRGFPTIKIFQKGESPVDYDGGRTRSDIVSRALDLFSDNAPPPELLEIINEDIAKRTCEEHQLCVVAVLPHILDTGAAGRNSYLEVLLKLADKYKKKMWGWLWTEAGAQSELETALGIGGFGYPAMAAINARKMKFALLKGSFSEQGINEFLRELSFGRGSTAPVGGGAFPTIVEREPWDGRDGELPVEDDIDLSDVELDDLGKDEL
HIV Env fusion = blocks HIV Env-driven cell-cell fusion; HeLa-JRFL Env/CEM21 cell fusion, luciferase; inhibition, % at 12.3 µM; hit rate 1.1% among 360,000;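 active means mean replicate inhibition score of at least 50 and every replicate individually at or above 50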;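 further: 0% = plate neutral controls and 100% = maraviroc near 300 nM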
FN deposit inh = fibronectin deposition inhibition. AH1F fibroblasts, Alexa488-fibronectin deposition fluorescence, overnight. inhibition, % at 12.6 µM. hit rate 0.086% among 350,000. AID 743247;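 active means mean inhibition across replicates of 30% or more, regardless of how many single replicates reach that level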;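 further: positive control wells lacked labelled fibronectin entirely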
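Assay system: AH1F fibroblasts assembling fluorescent fibronectin matrix; Amount: 10000 AH1F cells per well; Buffer or medium: DMEM, 2% serum; Probe or stimulus: Alexa488-fibronectin, 24 nM final in well; Doses: single compound dose, delivered by pin transfer; Incubation: 1 h adhesion, overnight exposure; Measured by: fluorescence 485/525 nm; Read-out: fibronectin deposition inhibition.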
rRNA inh HTS = selective bacterial rRNA inhibition in E. coli; E. coli WT GFP vs humanized-ribosome RFP mutants, fluorescence, 24 h; active compounds read low; DMSO median 0, no signal -100; GFP signal change (wild-type ribosome), % (no concentration beside the values); hit rate 1.6% among 350,000;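 active means significant combined selectivity score with lowered wild-type GFP, culture density cut under 30%, mutant RFP and density less affected; inactive means any of these conditions unmet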
PDI turbidity = inhibitors of human protein disulfide isomerase. P07237. PDI insulin aggregation turbidity, A650, 90 min. inhibition, % at 10 µM. hit rate 0.052% among 350,000;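 active means mean inhibition across replicates of 30% or more, whatever share of single replicates reach that level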
Starred values were filed as active, the others as inactive; ! = not confirmed by another sample; [ ] = remark or other dose.

For O=C(c1cccc(C(F)(F)F)c1)N1CCc2c([nH]c3ccccc23)C1C(F)(F)F (configuration not stated) the results were PvdQ acylase 0.6, ERp5 block 3.8, HIV Env fusion 85.6*, FN deposit inh -6.1, rRNA inh HTS 1.1 and PDI turbidity 9.1.
Nc1ccc(-n2cnc3cc([N+](=O)[O-])ccc32)cc1 was read as PvdQ acylase -13.4 and PDI turbidity -2.8.
`CC1CCCN(Cc2c(O)ccc3c4c(c(=O)oc23)CCCC4)C1` (configuration not stated) gave PvdQ acylase -7.2, ERp5 block -0.7, HIV Env fusion 1.6, FN deposit inh 31.1*, rRNA inh HTS 0.0 and PDI turbidity -2.1.
For C[C@@H]1CN([C@H](C)CO)C(=O)Cc2cc(NC(=O)Nc3cccc4ccccc34)ccc2O[C@H]1CN(C)Cc1ccc(C(F)(F)F)cc1 the results were ERp5 block 21.4, HIV Env fusion 24.1[16.7 µM] and rRNA inh HTS 1.7.
Screening CCCN1[C@H](C(=O)NC2CCC2)[C@@H](CO)[C@@H]2Cn3c(ccc(-c4cccnc4)c3=O)[C@@H]21 returned ERp5 block -1.5, HIV Env fusion 6.8[16.7 µM] and rRNA inh HTS 4.0.
Screening C[C@H](CO)N1C[C@H](C)[C@H](CN(C)S(=O)(=O)c2ccc(Cl)cc2)Oc2ccc(NC(=O)Nc3ccc4c(c3)OCO4)cc2C1=O returned ERp5 block 8.2, HIV Env fusion 110.7*[16.7 µM], FN deposit inh 4.8 and rRNA inh HTS 2.1.
Screening CC(C)C(=O)Nc1ccc2c(c1)C(=O)N(C)[C@H]1CC[C@@H](CC(=O)N[C@H](C)c3ccccc3)O[C@@H]1CO2 returned HIV Env fusion 16.6[16.7 µM], FN deposit inh -6.2 and rRNA inh HTS 4.2.
Screening O=C(CNC(=O)C(c1ccccc1)c1ccccc1)N/N=C/c1ccc(O)cc1O returned PvdQ acylase -1.3, ERp5 block 2.7, HIV Env fusion -3.2, FN deposit inh 17.1, rRNA inh HTS -19.9* and PDI turbidity 22.5.
COc1ccc(C#Cc2cnc3c(c2)C(=O)N([C@H](C)CO)C[C@H](C)[C@H](CN(C)C(=O)c2ccccc2F)O3)cc1 was read as ERp5 block 2.4, HIV Env fusion 9.8[16.7 µM], FN deposit inh 4.7 and rRNA inh HTS -7.7.
COc1ccccc1-c1ccc2c(c1)C(C)(Cc1ccccc1C#N)C(=O)N2 (configuration not stated) was read as ERp5 block 1.0, HIV Env fusion 63.1*, FN deposit inh -2.6, rRNA inh HTS -43.5 and PDI turbidity -5.1.
COc1cccc2c(Cl)c(CC=C(Cl)Cl)c(C)nc12 was read as PvdQ acylase 1.7, ERp5 block 2.3, HIV Env fusion 8.0, FN deposit inh -12.6, rRNA inh HTS -3.4 and PDI turbidity 3.4.
`O=C(NCC1CC1)c1ccc(Nc2nc3ccc(Br)cc3[nH]2)cc1` gave PvdQ acylase -14.9, ERp5 block 1.7, HIV Env fusion -4.9, FN deposit inh -2.9, rRNA inh HTS -57.9 and PDI turbidity -1.8.
Cc1ccc(NC(=O)c2oc3ccccc3c2NC(=O)C2CCCO2)cc1C (configuration not stated) was read as PvdQ acylase -10.4, ERp5 block 1.7, HIV Env fusion -51.0, FN deposit inh 1.2, rRNA inh HTS -12.7 and PDI turbidity -0.5.
For CO[C@H]1CN(C)C(=O)c2ccc(NC(=O)NC(C)C)cc2OC[C@H](C)N(Cc2cncnc2)C[C@H]1C the results were FN deposit inh 1.8 and rRNA inh HTS 1.0.
CSc1ccc(N=Nc2c(C)[nH]n(C)c2=O)cc1 was read as PvdQ acylase 0.1, HIV Env fusion -42.1, FN deposit inh -5.9, rRNA inh HTS -24.4* and PDI turbidity -15.8.
`CCOC(=O)/C(=N\Nc1ccccc1[N+](=O)[O-])c1csc(N)n1` gave PvdQ acylase -3.5, ERp5 block 2.6, HIV Env fusion -2.7, rRNA inh HTS -26.7* and PDI turbidity -25.7.
CCn1nc(C(=O)Nc2cccc(S(=O)(=O)N3CCCC3)c2)c2ccccc2c1=O was read as PvdQ acylase -16.4, ERp5 block 1.7, HIV Env fusion -0.2, FN deposit inh 10.2, rRNA inh HTS -26.6* and PDI turbidity 2.9.
O=S(=O)(NN=Cc1ccc(O)cc1O)c1cc(Cl)c(Cl)cc1Cl was read as PvdQ acylase 4.1, ERp5 block 7.5, HIV Env fusion -3.8, FN deposit inh -11.7, rRNA inh HTS -15.4* and PDI turbidity 13.0.
